In the RNAGym collection of RNA variant scans (doi:10.1126/science.aae0568):
This sample holds only a part of the variants without activity.

B1: tRNA (parent)
chain: GUUCCGUUGGCGUAAUGGUAACGCGUCUCCCUCCUAAGGAGAAGACUGCGGGUUCGAGUCCCGUACGGAACG

Variants of: B1
Test: yeast fitness relative to wild type (ratio to wild type); higher = fitter; tRNA-Arg(CCU), competitive growth, 37 C, YPD
Procedure, shortened: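 Variants of the tRNA-Arg(CCU) gene were chemically synthesised with a 3% per-site mutation rate across 69 sites and placed at the native genomic locus in Saccharomyces cerevisiae. Six parallel replicates of the pooled strains were competed in YPD at 37°C for 24 hours, and gene amplicons from the start and end populations were read by 100-nucleotide paired-end sequencing. Darwinian fitness relative to wild type was derived from changes in genotype frequencies. Genotypes required ≥ 100 starting reads, and estimates < 0.5 were set to 0.5.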

Variant	yeast fitness
GUUCCGUUGACGUCAUGGUAACGCGUCUACCUCCUAAGGAGAAGACUGCGGGUUCGAGUCCCGUACGGAACG [G10A A14C C29A]	≤ 0.5
GUUCCGUUGACGUUAUGGUGACGCGGCUCCGUCGUAAGGAGUCGACUGCCGGUUCGAGUCCCGUACGGAACG [G10A A14U A20G U26G C31G C34G A42U A43C G50C]	≤ 0.5
GUUCCGUUGACGUUAUGGUAACGCGUCUCCCUCCUAAGGAGACGACUGCGGGUUCGAGUCCCGUACGGCACG [G10A A14U A43C A69C]	≤ 0.5
GUUCCGUUCGCGUAAUGGUAACGCGUCUCCCUCCCAAGGAGAAGAUUGCGGGUUCGAGUCCCGUACGGAACG [G9C U35C C46U]	0.601
GUUCCGUUGACGUAGUGGUAACGCGUCUCCCUCCUAAGGAGAAGACUGCGGGUUUGAGUCCCGUACGGAACG [G10A A15G C55U]	0.591
GUUCCGUUGACGUACUGGUAACGCGUCUCCCUCCUAAGGAGAAGACUGAGGGUUCGAGUCUGGUACGGAACG [G10A A15C C49A C61U C62G]	≤ 0.5
GUUCCGUUCGCGUAAUGGUAACGCGUCUCCCACCUAAGGAGAAGACUGCGGGUUUGUGUCCCGUACGGAACG [G9C U32A C55U A57U]	≤ 0.5
GUUCCGUUCGCGUAAUGGUAACGCGUCUCCCCCCUGAGGAGAAGACUGCGGAUUCGAGUCCCGUACGGAACG [G9C U32C A36G G52A]	≤ 0.5
GUUCCGUUCGCGUAAUGGUAACGCGUCUCCCUCCAAAGGAGAUGACUGCGGGUUCGAGUCCCGUACGGAACG [G9C U35A A43U]	≤ 0.5
GUUCCGUUCGCGUAAUGGUAACGCGUCCCCCUCCUAAGGAGAACACUGCGGGUCCGAGUCCCGUACGGAACG [G9C U28C G44C U54C]	≤ 0.5
GUUCCGUUCGCGUAAUGGUAACGCGCCUCCCUCCUAAGGAGAAGACUGCGGGUGCGAGUCCCGUACGGAACG [G9C U26C U54G]	≤ 0.5
GUUCCGUUCGCGUAAUGGUAACGCGUCUCCCUCCUAAGGAGAAGACUGCGGGCUCGAGUACCGUACGGAACG [G9C U53C C60A]	≤ 0.5
GUUCCGUUCGCGUAAUGGUAACGCGUCCCCCUCCUAAGGAGUAGACUGCGGGUUCGAGGCCCGUACGGAACG [G9C U28C A42U U59G]	≤ 0.5
GUUCCGUUUGCGUAAGGGUAACGCGUCUCCCUCCUAAGGAGAAGACUGCGGGUUCGAGUCCCGUAAGGAACG [G9U U16G C66A]	≤ 0.5
GUUCCGUUUGCGUAAUGGUAACGCGUUUACCUCCUAAGGAGAAGACUGCGGGUUCGAGUCCCGUACGGUACG [G9U C27U C29A A69U]	≤ 0.5
GUUCCGUUCGCGUAAUGGUAACGCGGCUCCCUCCUAAGGAGAAGACUGCGGGUUCGAGUCCCGUACGGAACG [G9C U26G]	0.684
GUUCCGUUGACGUAGUGGUAACGCGUCUCCCUCCUAAGGAGCAGACUGCGGGUUCGAGUCCCGUACGGAACG [G10A A15G A42C]	≤ 0.5
GUUCCGUUGACGUAUUGGUAACGCGUCUCCCUCCUUAGGAGAAGACUGCGGGUUCGAGUCCCGUACGGACCG [G10A A15U A36U A70C]	≤ 0.5
GUUCCGUUUGCGUAAUGGUAACGCGUCUCCCUCCUAUGGAGAAGACUGCCGGUUCGAGUCCCGUAUGGAACG [G9U A37U G50C C66U]	≤ 0.5

Variant	yeast fitness
GUUCCGUUGACGUGAUGGUAACGCGUCUCCCUCCUGAGGAGAAGACUGCGGGUUCGAGUCCCGUACGGAACG [G10A A14G A36G]	≤ 0.5
GUUCCGUUGACGUACUGGUAACGCAUCUCCCUCCUAAGGAGAAGACCGCGGGUUCGAGUCCCGUAUGGAACG [G10A A15C G25A U47C C66U]	0.558
GUUCCGUUCGCGUAAUGGUAACGCGUCACCCUCCUAAGGAGAAGACUGCGGGUUCGAGUCCCGUACGGAACG [G9C U28A]	0.708
GUUCCGUUCGCGUAAUGGUAACGCGGCUCCCUCCUAAGGAGAAGACUGCGGGUUAGAGUCCCGUACGGAACG [G9C U26G C55A]	≤ 0.5
GUUCCGUUCGCGUAAUGGUAACGCGUCACCCUCCUAAGGCGAAGACCGCGGAUUCGAGUCCCGUACGGAACG [G9C U28A A40C U47C G52A]	≤ 0.5
GUUCCGUUGACGUCAUGGUAACGCGUCUCCCUCUUAAGGAGGAGACUGCGGGUUCGAGUCCCGUACGGAACG [G10A A14C C34U A42G]	0.65
GUUCCGUUGACGUAAUGGUAACGCGUCUCCCUCCUAAGGAGAAGACUGCGGGUUCGAGUCCCGUACGGAACG [G10A]	0.705
GUUCCGUUCGCGUAAUGGUAACGCGUCCCCCUCCUAAGGAGAACACUGCGGGUUCGAGUCCCGUACGGAACG [G9C U28C G44C]	0.619
GUUCCGUUCGCGUAAUGGUAACGCGUCUCCCCCCUAAGGAGACGACUGCGGGUUCGAGUCCCGUACGGAACG [G9C U32C A43C]	≤ 0.5
GUUCCGUUGACGUGAUGGUAACGCGUCUCCCUCGUAAGGAGAAGACUGCGGGUUCGAGUCCCGUACGGAACG [G10A A14G C34G]	≤ 0.5
GUUCCGUUUGCGUAAUGGUAACCCGUCUCCCUCCUAAGGAGAAGUCUGCGCGUUCGAGUCCCGUACGGAACG [G9U G23C A45U G51C]	≤ 0.5
GUUCCGUUCGCGUAAUGGUAACGCGUCACCCUCCUAAGGAGAAGACUGCCGGUUCGAGACCCGUACGGAACG [G9C U28A G50C U59A]	0.685
GUUCCGUUGACGUUAUGGUGACGCGGCUCCGUCGUAAGGAGUCGACUGCCGGUUCGAGUCCCGUACGGACCG [G10A A14U A20G U26G C31G C34G A42U A43C G50C A70C]	≤ 0.5
GUUCCGUUCGCGUAAUGGUAACGCGUCCCGCUCCUAAGGAGAAGACUGGGGGUUCGAGUCCCGUACGGAACG [G9C U28C C30G C49G]	≤ 0.5
GUUCCGUUUGCGUAAAGGUAACGCGUCUCCCUCCUCGGGAGAAGACUGCGGGUUCCAGUCCCGUACGGAACG [G9U U16A A36C A37G G56C]	≤ 0.5
GUUCCGUUUGCGUAAUGGUAACGCGUUUACAUCCUAAGGAGAAGACUGCGGGUUCGAGUCCCGUACGGAACG [G9U C27U C29A C31A]	≤ 0.5
GUUCCGUUGACGUUAUGGUACCGCGUCUUCCUCCUAAGGAGAAGACUGCGGGUUCGAGUACCGUACGGAACG [G10A A14U A21C C29U C60A]	0.647
GUUCCGUUUGCGUAAUGGUAACGCGUCUCCCUCCUAAGGAGAAGACUGCAGGUUCGAGUCCCGUACGGAACG [G9U G50A]	0.663
GUUCCGUUCGCGUAAUGGUAACGCGUCACCCUCCUAAGGAGAAGAUUGCGGGUUCGAGUACCGUACGGACCG [G9C U28A C46U C60A A70C]	≤ 0.5
